# “Also recorded” adds a separate entry of the source.
# Assay: Safety/tolerability: adverse events graded by NCI CTCAE v4.03
# Format: in vivo, human
# Outline: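 Solid tumour patients got oral test compound by hepatic group: normal 4 mg, moderate 2.3 mg, severe 1.5 mg. Dosing continued in a second part, with escalation allowed up to 4 mg. AEs were monitored from first dose until 30 days after the last dose and graded by CTCAE v4.03. Safety population was all patients with ≥1 dose. Investigators assigned relatedness.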
# [1] = moderate impairment 2.3 mg (n = 15)
# [2] = n = 1, not attributed to ixazomib
# [3] = severe impairment 1.5 mg (n = 20)
compound,measurement,setting,value
CC(C)C[C@H](NC(=O)CNC(=O)c1cc(Cl)ccc1Cl)B(O)O [ixazomib],"Drug-related AEs, patients",all patients (N = 48),46%
same,Drug-related decreased appetite,all patients (N = 48),8%
same,Drug-related dehydration,all patients (N = 48),6%
same,Drug-related diarrhoea,all patients (N = 48),6%
same,Drug-related fatigue,all patients (N = 48),8%
same,Drug-related nausea,all patients (N = 48),17%
same,Drug-related vomiting,all patients (N = 48),10%
same,drug-related serious dehydration,all patients (N = 48),4%
same,drug-related serious dyspnoea,all patients (N = 48),2%
same,drug-related serious fall,all patients (N = 48),2%
same,drug-related serious oesophageal ulcer,all patients (N = 48),2%
same,grade 3 drug-related anaemia,all patients (N = 48),2%
same,grade 3 drug-related dehydration,all patients (N = 48),6%
same,grade 3 drug-related fall,all patients (N = 48),2%
same,grade 3 drug-related fatigue,all patients (N = 48),4%
same,grade 4 drug-related AE,all patients (N = 48),no drug‐related grade 4 adverse events; also recorded: no patient had a grade 4 drug‐related AE
same,patients with serious AEs,all patients (N = 48),65%
same,rate of on-study deaths,all patients (N = 48),29%
same,"on-study deaths, number","all patients, none related to ixazomib, all related to progressive disease",14
same,patients with drug-related serious AEs,five serious AEs in four patients,8%
same,incidence of drug-related grade ≥3 AEs,"moderate hepatic impairment, 2.3 mg",20%
same,"Abdominal pain, any-grade TEAE",[1],2 (13) n (%)
same,"Acute renal failure, any-grade TEAE",[1],1 (7) n (%)
same,"Acute renal failure, grade ≥3 TEAE",[1],1 (7) n (%)
same,"Anaemia, any-grade TEAE",[1],3 (20) n (%)
same,"Anaemia, grade ≥3 TEAE",[1],1 (7) n (%)
same,Any-grade AE,[1],15 (100) n (%)
same,"Ascites, any-grade TEAE",[1],3 (20) n (%)
same,"Ascites, grade ≥3 TEAE",[1],2 (13) n (%)
same,"Back pain, any-grade TEAE",[1],0 n (%)
same,"Cough, any-grade TEAE",[1],2 (13) n (%)
same,"Decreased appetite, any-grade TEAE",[1],2 (13) n (%)
same,"Dehydration, any-grade TEAE",[1],2 (13) n (%)
same,"Dehydration, grade ≥3 TEAE",[1],2 (13) n (%)
same,"Diarrhoea, any-grade TEAE",[1],1 (7) n (%)
same,"Dyspnoea, any-grade TEAE",[1],3 (20) n (%)
same,"Fatigue, any-grade TEAE",[1],4 (27) n (%)
same,"Fatigue, grade ≥3 TEAE",[1],1 (7) n (%)
same,Grade ≥3 AE,[1],13 (87) n (%)
same,"Hyperbilirubinaemia, any-grade TEAE",[1],5 (33) n (%)
same,"Hyperbilirubinaemia, grade ≥3 TEAE",[1],5 (33) n (%)
same,"Hyperkalaemia, any-grade TEAE",[1],2 (13) n (%)
same,"Hypotension, any-grade TEAE",[1],1 (7) n (%)
same,"Hypotension, grade ≥3 TEAE",[1],1 (7) n (%)
same,"Insomnia, any-grade TEAE",[1],2 (13) n (%)
same,"Leukocytosis, grade ≥3 TEAE",[1],1 (7) n (%)
same,"Nausea, any-grade TEAE",[1],4 (27) n (%)
same,"Peripheral oedema, any-grade TEAE",[1],9 (60) n (%)
same,"Pyrexia, any-grade TEAE",[1],2 (13) n (%)
same,"Upper abdominal pain, any-grade TEAE",[1],1 (7) n (%)
same,"Vomiting, any-grade TEAE",[1],2 (13) n (%)
same,discontinuation owing to acute hepatic failure,[2],2%
same,discontinuation owing to acute renal failure,[2],2%
same,discontinuation owing to axillary pain/groin pain,[2],2%
same,discontinuation owing to confusional state,[2],2%
same,discontinuation owing to peritoneal haemorrhage,[2],2%
same,discontinuation owing to progression of pancreatic carcinoma,[2],2%
same,"Abdominal pain, any-grade TEAE",normal function 4 mg (n = 13),2 (15) n (%)
same,"Acute renal failure, any-grade TEAE",normal function 4 mg (n = 13),0 n (%)
same,"Acute renal failure, grade ≥3 TEAE",normal function 4 mg (n = 13),0 n (%)
same,"Anaemia, any-grade TEAE",normal function 4 mg (n = 13),2 (15) n (%)
same,"Anaemia, grade ≥3 TEAE",normal function 4 mg (n = 13),1 (8) n (%)
same,Any-grade AE,normal function 4 mg (n = 13),13 (100) n (%)
same,"Ascites, any-grade TEAE",normal function 4 mg (n = 13),0 n (%)
same,"Ascites, grade ≥3 TEAE",normal function 4 mg (n = 13),0 n (%)
same,"Back pain, any-grade TEAE",normal function 4 mg (n = 13),2 (15) n (%)
same,"Cough, any-grade TEAE",normal function 4 mg (n = 13),1 (8) n (%)
same,"Decreased appetite, any-grade TEAE",normal function 4 mg (n = 13),7 (54) n (%)
same,"Dehydration, any-grade TEAE",normal function 4 mg (n = 13),3 (23) n (%)
same,"Dehydration, grade ≥3 TEAE",normal function 4 mg (n = 13),0 n (%)
same,"Diarrhoea, any-grade TEAE",normal function 4 mg (n = 13),4 (31) n (%)
same,"Dyspnoea, any-grade TEAE",normal function 4 mg (n = 13),4 (31) n (%)
same,"Fatigue, any-grade TEAE",normal function 4 mg (n = 13),6 (46) n (%)
same,"Fatigue, grade ≥3 TEAE",normal function 4 mg (n = 13),2 (15) n (%)
same,Grade ≥3 AE,normal function 4 mg (n = 13),6 (46) n (%)
same,"Hyperbilirubinaemia, any-grade TEAE",normal function 4 mg (n = 13),0 n (%)
same,"Hyperbilirubinaemia, grade ≥3 TEAE",normal function 4 mg (n = 13),0 n (%)
same,"Hyperkalaemia, any-grade TEAE",normal function 4 mg (n = 13),1 (8) n (%)
same,"Hypotension, any-grade TEAE",normal function 4 mg (n = 13),0 n (%)
same,"Hypotension, grade ≥3 TEAE",normal function 4 mg (n = 13),0 n (%)
same,"Insomnia, any-grade TEAE",normal function 4 mg (n = 13),3 (23) n (%)
same,"Leukocytosis, grade ≥3 TEAE",normal function 4 mg (n = 13),0 n (%)
same,"Nausea, any-grade TEAE",normal function 4 mg (n = 13),9 (69) n (%)
same,"Peripheral oedema, any-grade TEAE",normal function 4 mg (n = 13),2 (15) n (%)
same,"Pyrexia, any-grade TEAE",normal function 4 mg (n = 13),1 (8) n (%)
same,"Upper abdominal pain, any-grade TEAE",normal function 4 mg (n = 13),2 (15) n (%)
same,"Vomiting, any-grade TEAE",normal function 4 mg (n = 13),7 (54) n (%)
same,incidence of drug-related grade ≥3 AEs,"normal hepatic function, 4 mg",23%
same,incidence of peripheral neuropathy (PN),"one patient, grade 2, treatment-related, history of neuropathy",2%
same,patients with rash-related AEs,"seven events in total, all grade 1 or 2, none serious",Five
same,"on-study deaths, number",severe hepatic impairment group,eight
same,incidence of drug-related grade ≥3 AEs,"severe hepatic impairment, 1.5 mg",5%
same,"Abdominal pain, any-grade TEAE",[3],2 (10) n (%)
same,"Acute renal failure, any-grade TEAE",[3],6 (30) n (%)
same,"Acute renal failure, grade ≥3 TEAE",[3],5 (25) n (%)
same,"Anaemia, any-grade TEAE",[3],3 (15) n (%)
same,"Anaemia, grade ≥3 TEAE",[3],2 (10) n (%)
same,Any-grade AE,[3],20 (100) n (%)
same,"Ascites, any-grade TEAE",[3],3 (15) n (%)
same,"Ascites, grade ≥3 TEAE",[3],2 (10) n (%)
same,"Back pain, any-grade TEAE",[3],3 (15) n (%)
same,"Cough, any-grade TEAE",[3],3 (15) n (%)
same,"Decreased appetite, any-grade TEAE",[3],1 (5) n (%)
same,"Dehydration, any-grade TEAE",[3],3 (15) n (%)
same,"Dehydration, grade ≥3 TEAE",[3],2 (10) n (%)
same,"Diarrhoea, any-grade TEAE",[3],1 (5) n (%)
same,"Dyspnoea, any-grade TEAE",[3],4 (20) n (%)
same,"Fatigue, any-grade TEAE",[3],5 (25) n (%)
same,"Fatigue, grade ≥3 TEAE",[3],1 (5) n (%)
same,Grade ≥3 AE,[3],18 (90) n (%)
same,"Hyperbilirubinaemia, any-grade TEAE",[3],5 (25) n (%)
same,"Hyperbilirubinaemia, grade ≥3 TEAE",[3],5 (25) n (%)
same,"Hyperkalaemia, any-grade TEAE",[3],2 (10) n (%)
same,"Hypotension, any-grade TEAE",[3],4 (20) n (%)
same,"Hypotension, grade ≥3 TEAE",[3],2 (10) n (%)
same,"Insomnia, any-grade TEAE",[3],1 (5) n (%)
same,"Leukocytosis, grade ≥3 TEAE",[3],2 (10) n (%)
same,"Nausea, any-grade TEAE",[3],5 (25) n (%)
same,"Peripheral oedema, any-grade TEAE",[3],4 (20) n (%)
same,"Pyrexia, any-grade TEAE",[3],4 (20) n (%)
same,"Upper abdominal pain, any-grade TEAE",[3],2 (10) n (%)
same,"Vomiting, any-grade TEAE",[3],4 (20) n (%)
same,"Abdominal pain, any-grade TEAE",total (N = 48),6 (13) n (%)
same,"Acute renal failure, any-grade TEAE",total (N = 48),7 (15) n (%)
same,"Acute renal failure, grade ≥3 TEAE",total (N = 48),6 (13) n (%)
same,"Anaemia, any-grade TEAE",total (N = 48),8 (17) n (%)
same,"Anaemia, grade ≥3 TEAE",total (N = 48),4 (8) n (%)
same,Any-grade AE,total (N = 48),48 (100) n (%)
same,"Ascites, any-grade TEAE",total (N = 48),6 (13) n (%)
same,"Ascites, grade ≥3 TEAE",total (N = 48),4 (8) n (%)
same,"Back pain, any-grade TEAE",total (N = 48),5 (10) n (%)
same,"Cough, any-grade TEAE",total (N = 48),6 (13) n (%)
same,"Decreased appetite, any-grade TEAE",total (N = 48),10 (21) n (%)
same,"Dehydration, any-grade TEAE",total (N = 48),8 (17) n (%)
same,"Dehydration, grade ≥3 TEAE",total (N = 48),4 (8) n (%)
same,"Diarrhoea, any-grade TEAE",total (N = 48),6 (13) n (%)
same,"Dyspnoea, any-grade TEAE",total (N = 48),11 (23) n (%)
same,"Fatigue, any-grade TEAE",total (N = 48),15 (31) n (%)
same,"Fatigue, grade ≥3 TEAE",total (N = 48),4 (8) n (%)
same,Grade ≥3 AE,total (N = 48),37 (77) n (%)
same,"Hyperbilirubinaemia, any-grade TEAE",total (N = 48),10 (21) n (%)
same,"Hyperbilirubinaemia, grade ≥3 TEAE",total (N = 48),10 (21) n (%)
same,"Hyperkalaemia, any-grade TEAE",total (N = 48),5 (10) n (%)
same,"Hypotension, any-grade TEAE",total (N = 48),5 (10) n (%)
same,"Hypotension, grade ≥3 TEAE",total (N = 48),3 (6) n (%)
same,"Insomnia, any-grade TEAE",total (N = 48),6 (13) n (%)
same,"Leukocytosis, grade ≥3 TEAE",total (N = 48),3 (6) n (%)
same,"Nausea, any-grade TEAE",total (N = 48),18 (38) n (%)
same,"Peripheral oedema, any-grade TEAE",total (N = 48),15 (31) n (%)
same,"Pyrexia, any-grade TEAE",total (N = 48),7 (15) n (%)
same,"Upper abdominal pain, any-grade TEAE",total (N = 48),5 (10) n (%)
same,"Vomiting, any-grade TEAE",total (N = 48),13 (27) n (%)

# Reference: paper PMC5089614 (British Journal of Clinical Pharmacology, 2016)
